Source: ChEMBL document CHEMBL2331482, “Synthesis of some new 2-(3-pyridyl)-4,5-disubstituted thiazoles as potent antimicrobial agents” (2013)
In brackets after ≈: the same amount, converted by molar mass. Activity calls are given as the source filed them. The calls are words filed in the database; no cut-off is given here.

Tests used:
Format in all cases: functional
Proteus vulgaris = test: Antibacterial activity against Proteus vulgaris RCMB 010085 assessed as growth inhibition after 24 hrs by twofold serial dilution method
Procedure, shortened: (§1)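 Broth microdilution in Müller–Hinton broth, 96-well plates. Only compounds giving disc-diffusion zones >10 mm were tested. DMF stocks (1000 µg/mL) were diluted twofold to a final 500–0.007 µg/mL, with about 10^6 CFU/mL bacteria. Sealed plates ran 24 h at 37 °C in a humid chamber. MIC was the lowest concentration with no visible turbidity. DMF and uninoculated-medium controls were included.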

Pseudomonas aeruginosa = test: Antibacterial activity against Pseudomonas aeruginosa RCMB 010043 assessed as growth inhibition after 24 hrs by twofold serial dilution method; procedure, shortened: as §1
Bacillus subtilis = test: Antibacterial activity against Bacillus subtilis RCMB 010063 assessed as growth inhibition after 24 hrs by twofold serial dilution method; details: RCMB 010063, 24 h; procedure, shortened: as §1
Candida albicans = test: Antifungal activity against Candida albicans RCMB 05035 assessed as growth inhibition after 48 hrs by twofold serial dilution method
Procedure, shortened: (§2)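 Fungi were tested by microdilution in Sabouraud liquid medium. Only compounds with disc-diffusion zones >10 mm went on to this test. DMF stocks (1000 µg/mL) were serially diluted twofold to 500–0.007 µg/mL. Sealed plates were held 48 h at 25 °C in a humid chamber. MIC was the lowest concentration without visible turbidity. DMF and uninoculated-medium controls ran in parallel.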

Talaromyces marneffei = test: Antifungal activity against Penicillium marneffei RCMB 01267 assessed as growth inhibition after 48 hrs by twofold serial dilution method; procedure, shortened: as §2
[1] = test system: Staphylococcus epidermidis; test: Antibacterial activity against Staphylococcus epidermidis RCMB 010024 assessed as growth inhibition after 24 hrs by twofold serial dilution method; details: RCMB 010024, 24 h; procedure, shortened: as §1
Enterococcus faecalis = test: Antibacterial activity against Enterococcus faecalis RCMB 010068 assessed as growth inhibition after 24 hrs by twofold serial dilution method; procedure, shortened: as §1
Klebsiella pneumoniae = test: Antibacterial activity against Klebsiella pneumoniae RCMB 010093 assessed as growth inhibition after 24 hrs by twofold serial dilution method; procedure, shortened: as §1
Geotrichum candidum = test: Antifungal activity against Geotricum candidum RCMB 05096 assessed as growth inhibition after 48 hrs by twofold serial dilution method; details: RCMB 05096, 48 h; procedure, shortened: as §2
Shigella flexneri = test: Antibacterial activity against Shigella flexneri RCMB 0100542 assessed as growth inhibition after 24 hrs by twofold serial dilution method; procedure, shortened: as §1
Streptococcus pyogenes = test: Antibacterial activity against Streptococcus pyogenes RCMB 010015 assessed as growth inhibition after 24 hrs by twofold serial dilution method; procedure, shortened: as §1
Neisseria gonorrhoeae = test: Antibacterial activity against Neisseria gonorrhoeae RCMB 010076 assessed as growth inhibition after 24 hrs by twofold serial dilution method; procedure, shortened: as §1
Aspergillus clavatus = test: Antifungal activity against Aspergillus clavatus RCMB 02593 assessed as growth inhibition after 48 hrs by twofold serial dilution method; details: RCMB 02593, 48 h; procedure, shortened: as §2
Aspergillus fumigatus = test: Antifungal activity against Aspergillus fumigatus RCMB 02564 assessed as growth inhibition after 48 hrs by twofold serial dilution method; details: RCMB 02564, 48 h; procedure, shortened: as §2
Staphylococcus aureus = test: Antibacterial activity against Staphylococcus aureus RCMB 010027 assessed as growth inhibition after 24 hrs by twofold serial dilution method; details: RCMB 010027, 24 h; procedure, shortened: as §1
[2] = test system: Staphylococcus epidermidis; test: Ratio of ampicillin MIC to compound MIC for Staphylococcus epidermidis RCMB 010024

| MIC (Proteus vulgaris; RCMB 010085, 24 h) [µg/mL] | MIC (Pseudomonas aeruginosa) | MIC (Bacillus subtilis) [µg/mL] | MIC (Candida albicans; RCMB 05035, 48 h) [µg/mL] | MIC (Talaromyces marneffei; RCMB 01267, 48 h) [µg/mL] | MIC [1] [µg/mL] | MIC (Enterococcus faecalis; RCMB 010068, 24 h) [µg/mL] | MIC (Klebsiella pneumoniae; RCMB 010093, 24 h) [µg/mL] | MIC (Geotrichum candidum) [µg/mL] | MIC (Shigella flexneri; RCMB 0100542, 24 h) [µg/mL] | MIC (Streptococcus pyogenes) | MIC (Neisseria gonorrhoeae; RCMB 010076, 24 h) [µg/mL] | MIC (Aspergillus clavatus) [µg/mL] | MIC (Aspergillus fumigatus) [µg/mL] | MIC (Staphylococcus aureus) [µg/mL] | MIC (Shigella flexneri) | MIC (Neisseria gonorrhoeae) | MIC (Pseudomonas aeruginosa; RCMB 010043, 24 h) [µg/mL] | MIC (Streptococcus pyogenes; RCMB 010015, 24 h) [µg/mL] | Compound | other results |
| --- | --- | --- | --- | --- | --- | --- | --- | --- | --- | --- | --- | --- | --- | --- | --- | --- | --- | --- | --- | --- |
| 31.2 (≈ 89.2 µM) | inactive | 15.6 (≈ 44.6 µM) | 250 (≈ 713 µM) | 62.5 (≈ 178 µM) | 15.6 (≈ 44.6 µM) | 250 (≈ 713 µM) | 62.5 (≈ 178 µM) | 31.2 (≈ 89.2 µM) | 62.5 (≈ 178 µM) | inactive | 500 (≈ 1430 µM) | 62.5 (≈ 178 µM) | 31.2 (≈ 89.2 µM) | 15.6 (≈ 44.6 µM) | – | – | – | – | COc1ccc(C2CC(c3sc(-c4cccnc4)nc3C)=NN2)cc1 (stereo unspecified) | – |
| – | inactive | 0.97 (≈ 3.28 µM) | – | – | 1.95 (≈ 6.6 µM) | – | – | 7.81 (≈ 26.4 µM) | – | inactive | – | 15.6 (≈ 52.9 µM) | 7.81 (≈ 26.4 µM) | 3.9 (≈ 13.2 µM) | inactive | inactive | – | – | CC(=O)Nc1ccc(-c2csc(-c3cccnc3)n2)cc1 | MIC (Proteus vulgaris): inactive; MIC (Candida albicans): inactive; MIC (Talaromyces marneffei): inactive; MIC (Enterococcus faecalis): inactive; MIC (Klebsiella pneumoniae): inactive |
| 7.81 (≈ 23.2 µM) | – | 1.95 (≈ 5.8 µM) | 62.5 (≈ 186 µM) | 7.81 (≈ 23.2 µM) | 3.9 (≈ 11.6 µM) | 62.5 (≈ 186 µM) | 3.9 (≈ 11.6 µM) | 7.81 (≈ 23.2 µM) | 7.81 (≈ 23.2 µM) | – | 125 (≈ 372 µM) | 31.2 (≈ 92.9 µM) | 15.6 (≈ 46.5 µM) | 3.9 (≈ 11.6 µM) | – | – | 250 (≈ 743 µM) | 31.2 (≈ 92.9 µM) | COc1ccc(/C=C/C(=O)c2sc(-c3cccnc3)nc2C)cc1 | – |
| – | inactive | 62.5 (≈ 176 µM) | – | 250 (≈ 704 µM) | 62.5 (≈ 176 µM) | 125 (≈ 352 µM) | – | 125 (≈ 352 µM) | – | inactive | – | 125 (≈ 352 µM) | 125 (≈ 352 µM) | 125 (≈ 352 µM) | inactive | inactive | – | – | Cc1nc(-c2cccnc2)sc1C1=NNC(c2ccc(Cl)cc2)C1 (stereo unspecified) | MIC (Proteus vulgaris): inactive; MIC (Candida albicans): inactive; MIC (Klebsiella pneumoniae): inactive |
| 3.9 (≈ 17.9 µM) | – | 0.06 (≈ 0.275 µM) | 7.81 (≈ 35.8 µM) | 3.9 (≈ 17.9 µM) | 0.24 (≈ 1.1 µM) | 7.81 (≈ 35.8 µM) | 0.48 (≈ 2.2 µM) | 0.48 (≈ 2.2 µM) | 3.9 (≈ 17.9 µM) | – | 15.6 (≈ 71.6 µM) | 3.9 (≈ 17.9 µM) | 1.95 (≈ 8.93 µM) | 0.24 (≈ 1.1 µM) | – | – | 500 (≈ 2290 µM) | 3.9 (≈ 17.9 µM) | CC(=O)c1sc(-c2cccnc2)nc1C | Ratio [2]: 2 |
| 62.5 (≈ 183 µM) | inactive | 31.2 (≈ 91.7 µM) | 250 (≈ 733 µM) | 62.5 (≈ 183 µM) | 31.2 (≈ 91.7 µM) | – | 31.2 (≈ 91.7 µM) | 31.2 (≈ 91.7 µM) | – | inactive | – | 125 (≈ 367 µM) | 62.5 (≈ 183 µM) | 62.5 (≈ 183 µM) | inactive | inactive | – | – | Cc1nc(-c2cccnc2)sc1C(=O)/C=C/c1ccc(Cl)cc1 | MIC (Enterococcus faecalis): inactive |
| 15.6 (≈ 51 µM) | – | 3.9 (≈ 12.7 µM) | 125 (≈ 408 µM) | 31.2 (≈ 102 µM) | 3.9 (≈ 12.7 µM) | 62.5 (≈ 204 µM) | 7.81 (≈ 25.5 µM) | 15.6 (≈ 51 µM) | 1.95 (≈ 6.37 µM) | – | 62.5 (≈ 204 µM) | 15.6 (≈ 51 µM) | 15.6 (≈ 51 µM) | 7.81 (≈ 25.5 µM) | – | – | 62.5 (≈ 204 µM) | 7.81 (≈ 25.5 µM) | O=c1oc2ccccc2cc1-c1csc(-c2cccnc2)n1 | – |

| Compound | MIC (Proteus vulgaris; RCMB 010085, 24 h) [µg/mL] | MIC (Pseudomonas aeruginosa) | MIC (Bacillus subtilis) [µg/mL] | MIC (Candida albicans; RCMB 05035, 48 h) [µg/mL] | MIC (Talaromyces marneffei; RCMB 01267, 48 h) [µg/mL] | MIC [1] [µg/mL] | MIC (Enterococcus faecalis; RCMB 010068, 24 h) [µg/mL] | MIC (Klebsiella pneumoniae; RCMB 010093, 24 h) [µg/mL] | MIC (Geotrichum candidum) [µg/mL] | MIC (Shigella flexneri; RCMB 0100542, 24 h) [µg/mL] | MIC (Streptococcus pyogenes) | MIC (Neisseria gonorrhoeae; RCMB 010076, 24 h) [µg/mL] | MIC (Aspergillus clavatus) [µg/mL] | MIC (Aspergillus fumigatus) [µg/mL] | MIC (Staphylococcus aureus) [µg/mL] | MIC (Shigella flexneri) | MIC (Neisseria gonorrhoeae) | MIC (Pseudomonas aeruginosa; RCMB 010043, 24 h) [µg/mL] | MIC (Streptococcus pyogenes; RCMB 010015, 24 h) [µg/mL] | other results |
| --- | --- | --- | --- | --- | --- | --- | --- | --- | --- | --- | --- | --- | --- | --- | --- | --- | --- | --- | --- | --- |
| Cc1csc(-c2cccnc2)n1 | 3.9 (≈ 22.1 µM) | – | 1.95 (≈ 11.1 µM) | 31.2 (≈ 177 µM) | 3.9 (≈ 22.1 µM) | 0.97 (≈ 5.5 µM) | 31.2 (≈ 177 µM) | 1.95 (≈ 11.1 µM) | 1.95 (≈ 11.1 µM) | 3.9 (≈ 22.1 µM) | – | 62.5 (≈ 355 µM) | 15.6 (≈ 88.7 µM) | 7.81 (≈ 44.3 µM) | 0.97 (≈ 5.5 µM) | – | – | 125 (≈ 709 µM) | 15.6 (≈ 88.7 µM) | – |
